# Screening results deposited in PubChem by several laboratories.
# Only some compounds are listed: those with a hit (about 3.7% of all), similar ones and a draw of the others.
# EP2 antag: EP2 receptor (human) inhibition. P43116. C6 glioma cells expressing human EP2, cAMP TR-FRET; cells stimulated with saturating PGE2. inhibition, % at 25 µM. hit rate 0.52% among 260,000;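 active = percent inhibition above 40 after rounding to a whole number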;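 also: rat C6 glioma host cells with rolipram phosphodiesterase inhibitor present; the protocol text gives 20 µM as final concentration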
# Target sequence (P43116 whole entry, looked up): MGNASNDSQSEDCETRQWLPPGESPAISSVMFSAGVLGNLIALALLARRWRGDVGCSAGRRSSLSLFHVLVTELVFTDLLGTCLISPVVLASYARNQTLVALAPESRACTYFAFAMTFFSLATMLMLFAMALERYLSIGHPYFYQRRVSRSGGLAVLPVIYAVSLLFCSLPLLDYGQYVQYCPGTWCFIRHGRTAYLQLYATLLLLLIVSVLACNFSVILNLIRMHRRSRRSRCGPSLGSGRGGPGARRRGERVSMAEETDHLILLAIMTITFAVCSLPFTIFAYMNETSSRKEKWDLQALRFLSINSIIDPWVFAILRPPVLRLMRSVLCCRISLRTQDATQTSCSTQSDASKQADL
# GPR7 antagonist: blocks human GPR7 receptor signaling | P48145 | GPR7-expressing cells, fluorescence antagonist assay | inhibition, % at 4.4 µM | hit rate 1.1% among 290,000; in the data active = inhibition above about 16%, passing the limit was not always enough;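 also: cells stimulated with the agonist NPW; 0% = agonist with vehicle and 100% = vehicle without agonist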
# Target sequence (P48145 whole entry, looked up): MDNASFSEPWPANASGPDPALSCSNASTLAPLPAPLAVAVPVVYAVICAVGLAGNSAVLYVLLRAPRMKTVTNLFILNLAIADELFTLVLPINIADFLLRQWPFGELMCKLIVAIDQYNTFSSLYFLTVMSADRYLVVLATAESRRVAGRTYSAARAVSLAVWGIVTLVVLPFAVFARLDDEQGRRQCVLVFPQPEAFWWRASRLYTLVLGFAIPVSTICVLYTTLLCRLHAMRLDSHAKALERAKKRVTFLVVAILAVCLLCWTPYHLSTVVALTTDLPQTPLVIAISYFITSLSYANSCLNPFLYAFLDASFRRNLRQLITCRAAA
# OX1R antag-1: antagonists of human orexin 1 receptor; CHO/OX1R cells, Fluo-8 calcium fluorescence, orexin A; inhibition, % at 5 µM; hit rate 0.43% among 330,000;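 active = inhibition above its plate's threshold, mean inhibition of all tested compounds on the plate plus 3 SD, cut at about 37% in these data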;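 also: 0% = orexin A challenge wells and 100% = SB-334867-A antagonist wells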
# OX1R antag-2: OX1R (human) antagonism. inhibition, % at 6.6 µM. hit rate 1.8% among 330,000. O43613. OX1R-expressing cells, FRET antagonist read-out; in the data active = inhibition mostly above about 38%, no sharp cut-off; inactive = mostly below about 40%;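 also: 0% = agonist challenge alone and 100% = reference antagonist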
# CHO parental Ca: counter-screen for OX1R antagonists: effect in parental CHO cells; parental CHO-K1, ATP-induced calcium, Fluo-8 fluorescence; inhibition, % at 5.6 µM; hit rate 0.63% among 330,000; AID 463079;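 active = inhibition above that plate's mean sample inhibition plus 3 SD, cut at about 26% in these data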;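 also: 0% = ATP-challenged DMSO wells and 100% = DMSO wells without ATP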
#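 Test system: untransfected parental CHO cell line. Compound: one dose, 5.6 µM nominal. Detection: intracellular calcium via Fluo-8 no-wash fluorescent dye. Measure: % inhibition. Benchmarks: ATP-challenged DMSO wells low, unchallenged DMSO wells high.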
# EP2 modulator: modulators of human EP2 prostaglandin E2 receptor. P43116. EP2-expressing cells, cAMP HTRF FRET, PGE2 co-stimulation. induction, % at 25 µM. hit rate 0.83% among 260,000. AID 940;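 active = compounds whose cAMP rise, as percent of the full-agonist control response, exceeds 60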;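 also: rat C6 glioma line stably carrying human EP2 under a CMV promoter; the protocol text gives 20 µM as final concentration; 100% = response of wells given 1 µM PGE2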
# An asterisk follows results filed as active; . = not tested or not shown; ! = not confirmed by another sample.
SMILES,EP2 antag,GPR7 antagonist,OX1R antag-1,OX1R antag-2,CHO parental Ca,EP2 modulator
COc1ccc(OCCN(C)Cc2c(O)ccc3ccccc23)cc1,.,2.8,0.2,3.9,-12.7,.
CCOc1ccc2noc3c2c1C(=O)c1ccccc1-3,17.5,-3.0,31.9,49.9,28.3,-37.8
O=C(NCCC1=CCCCC1)C(c1ccccc1)c1ccccc1,12.6,-7.2,8.4,13.1,-4.8,24.3
COc1ncc(-c2ccc3c(c2)S(=O)(=O)c2cccc(C(=O)O)c2C3=O)cn1,.,.,-0.9,38.0*,6.6,.
COc1cccc(C(C(=O)NC2CCCC2)N(C(=O)c2ccco2)c2ccccc2OC)c1 (centres undefined),10.3,.,.,.,.,-39.6
COc1cc(NC(=O)c2ccccc2-c2ccccc2)cc(OC)c1,1.0,-8.8,-8.8,56.9*,-17.2,15.7
Cc1ccccc1NC(=O)C1(NC(=O)c2cccc(N3C(=O)CSC3c3ccccc3)c2)CCCCC1 (centres undefined),14.5,20.3*,-33.6,13.1,-36.2,3.7
CC1N(C)c2cccc3cccc(c23)N1C,10.7,-14.8,-10.9,70.2*,1.9,21.2
CC(=O)Oc1ccc(C(=O)NCc2ccc3c(c2)OCO3)cc1,.,-6.6,6.0,-4.6,5.0,.
CCC(C)C(NC(=O)OC(C)(C)C)C(=O)NCc1ccco1 (centres undefined),15.7,-15.6,-14.4,-2.3,-5.4,17.4
O=C(Nc1nc2ccccc2s1)c1ccccc1[N+](=O)[O-],.,7.1,-13.8,-0.9,-7.1,.
CC1CCC2(CC1)NC(=O)N(CC(=O)c1ccc[nH]1)C2=O (centres undefined),12.7,-1.7,-8.2,14.2,-20.9,-0.6
N#CC1(NC(=O)COC(=O)c2ccc(-c3ccc(O)cc3)cc2)CCCCC1,.,.,16.3,11.8,-5.3,.
O=[N+]([O-])c1ccc(/C=N/Nc2ccc3ccccc3c2)o1,11.8,-8.7,36.7,29.9,42.5*,-60.9
Cc1nn(CCC(=O)Nc2cccc(C#N)c2)c(C)c1S(=O)(=O)N1CCCCC1,.,5.4,-38.9,-4.8,-23.9,.
CCC(CC)=NNc1ccc([N+](=O)[O-])cc1[N+](=O)[O-],2.9,-9.1,-20.2,39.0,-4.8,30.6
COc1cc2c3cc1Oc1c(OC)c(OC)cc4c1[C@@H](Cc1ccc(O)c(c1)Oc1ccc(cc1)C[C@@H]3N(C)CC2)CN(C)C4,48.3*,.,.,.,.,1.2
Cc1ccccc1NC(=O)CN1CCOCC1,.,-21.3,.,.,.,.
O=C(COC(=O)CNC(=O)c1ccc(Cl)c([N+](=O)[O-])c1)NC(=O)c1ccccc1,.,-6.7,-7.9,51.0*,-2.5,.
CN(C)c1ccc(C(=O)Nc2nc3c(s2)CCCC3)cc1,17.0,-16.2,-10.6,52.0*,-0.7,-38.8
COc1ccccc1-c1coc2cc(O)ccc2c1=O,16.4,.,.,.,.,29.4
CN1CCN(C2=Cc3ccccc3Sc3cc(F)c(F)cc32)CC1,19.4,0.0,-20.9,11.9,-4.1,-16.3
CN1CCN(S(=O)(=O)c2ccc(NC(=O)c3ccc([N+](=O)[O-])cc3)cc2)CC1,.,.,-17.9,44.4*,-17.3,.
Cc1ccc(C)n1-c1ccccc1N1CCCCC1,5.3,8.2,3.2,1.1,-9.7,63.5*
O=C(O)C1CC(c2ccccc2)=Nc2ccccc2S1 (centres undefined),10.0,-8.2,-18.4,26.6,-2.5,-6.7
SMILES,EP2 antag,GPR7 antagonist,OX1R antag-1,OX1R antag-2,CHO parental Ca,EP2 modulator
O=C(NCCn1ccc2ccccc21)c1ccc2c(c1)OCO2,9.3,-2.5,-10.9,14.1,-6.7,-71.2
Oc1ccc(O)cc1,109.9*!,.,-1.8,13.7,5.4,-33.6
CCCCN(C(=O)CCC(=O)Nc1cc(C)on1)C(C(=O)NC1CCCC1)c1ccccc1OCC (centres undefined),.,-0.7,4.7,75.9*,-21.2,.
COc1ccc(NC(=O)c2ccc([N+](=O)[O-])o2)cc1,.,1.5,-14.4,48.7*,-1.3,.
CC(C)(C)c1ccc(C2SCC(=O)N2c2cccc(C(=O)O)c2)cc1 (centres undefined),.,21.8,2.3,17.0,-1.3,.
CCCn1c(=O)c(C(=O)NCCc2ccc(OC)cc2)c(O)c2ccccc21,9.0,-32.8,.,.,.,70.8*
CCn1c2ccccc2c2cc(NC(=O)c3ccccc3[N+](=O)[O-])ccc21,9.3,5.1,7.7,24.0,-2.4,-11.4
O=C1C=C(NCCc2cc(Br)c(O)c(Br)c2)C(=O)c2ncccc21,103.8*,.,.,.,.,-48.7
CCc1ccc(S(=O)(=O)NCc2csc(-c3cccnc3)n2)s1,9.3,11.7,8.0,63.8*,-21.3,7.2
O=C(Nc1ccccc1-c1nnc(SCc2ccc(Cl)cc2)o1)c1ccccc1,8.2,-17.5,-13.8,9.8,-10.0,43.9
COC(=O)c1cccc(NC(=O)/C=C/c2ccc3c(c2)OCO3)c1,17.0,4.6,-1.6,51.8*,-4.6,-44.3
C=Cc1ccc(Cn2nc(-c3ccc(C)cc3)ccc2=O)cc1,.,33.4,-3.7,23.4,44.5*,.
O=C1c2ccccc2C(=O)c2[nH]cnc21,2.3,-12.7,.,.,.,-11.6
O=C(Nc1ncc([N+](=O)[O-])s1)c1ccccc1Br,.,-5.1,-2.4,42.8*,4.2,.
Cc1ccc(Cl)cc1NC(=O)C(=O)N1CCCCC1,2.3,-3.0,-8.4,6.1,-11.0,15.0
CCOC(=O)COc1nc2ccc(Br)cc2c(-c2ccccc2)c1C(C)=O,.,-1.8,-28.0,26.3,-24.4,.
CCOC(=O)c1ccc(NC(=O)c2nc(S(=O)(=O)Cc3ccccc3)ncc2Cl)cc1,.,21.7,73.4*,13.2,27.0,.
Cn1c(=O)[nH]c(=O)c2c1nc(NC1CCCCC1)n2Cc1ccccc1,9.4,-16.8,-32.6,1.1,-25.7,61.0*
COc1ccc2cc(CN(Cc3cccs3)C(c3nnnn3C3CCCC3)C(C)C)c(=O)[nH]c2c1 (centres undefined),8.4,.,.,.,.,68.9*
CCC/C(O)=C1\C(=O)CC(C)(C)CC1=Nc1ccc(OC)cc1OC,8.1,16.2*,-29.6,25.5,-24.8,47.7
N#CC(c1ccccc1)c1ccc(C(=O)c2ccc(F)cc2)cc1 (centres undefined),-1.1,3.5,-4.0,13.7,14.2,62.5*
CCCOc1ccc(/C(O)=C2/C(=O)C(=O)N(CCCN3CCOCC3)C2c2ccncc2)cc1 (centres undefined),2.2,-5.5,.,.,.,16.6
